Reference: ChEMBL document CHEMBL1833790, “N-(2-{3-[3,5-bis(trifluoromethyl)phenyl]ureido}ethyl)-glycyrrhetinamide (6b): a novel anticancer glycyrrhetinic acid derivative that targets the proteasome and displays anti-kinase activity” (J Med Chem, 2011)
Activity calls are given as the source filed them. The calls are words filed in the database; no cut-off is given here. Peptide text beside a SMILES is read from it. * marks the point of attachment. Cbz = O=C(OCc1ccccc1)*

How the values were obtained:
[1] = Chemical stability of the compound in MEM cell culture medium after 7 days by HPLC analysis; type: physicochemical; conditions: read-out: Stability
How it was run: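 Compound incubated in MEM culture medium at 37 °C for 7 days, then analysed by HPLC on RX-C8 (5 μm) column with MeOH–water 90:10 (0.1% TFA), diode-array detection. Expressed as % of incubated compound recovered.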

B16-F10 = experiment: Growth inhibition in mouse B16F10 after 3 days by MTT assay; type: functional; conditions: B16-F10, 72 h
How it was run: (§1)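 Cells grown in RPMI with 10% heat-inactivated FCS, 4 mM glutamine, gentamicin and penicillin–streptomycin. Drug exposure 3 days, growth read by MTT colorimetric assay. Nine concentrations from 0.01 to 100 μM in semilog steps, six replicates each; IC50 derived per cell line.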

T98G = experiment: Growth inhibition in apoptosis-resistant human T98G after 3 days by MTT assay; type: functional; conditions: 72 h; how it was run: as §1
MCF7 = experiment: Growth inhibition in apoptosis-sensitive human MCF7 after 3 days by MTT assay; type: functional; conditions: MCF7, 72 h; how it was run: as §1
PC-3 = experiment: Growth inhibition in apoptosis-sensitive human PC3 after 3 days by MTT assay; type: functional; conditions: PC-3, 72 h; how it was run: as §1
U-373MG ATCC [2] = experiment: Activation of chymotrypsin-like activity of 20S proteasome in human U373 cells at 90 uM after 2 days by bioluminescence assay; type: cell-based
How it was run: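 Chymotrypsin-like site, substrate Suc-LLVY-Glo. U373 cells were seeded at 5000 cells/mL for 48 h and exposed two days. After a PBS wash and 0.025% digitonin permeabilisation, Proteasome-Glo reagent was added. Bioluminescence was read after 10 min dark incubation. Triplicates, normalised by a concurrent MTT viability assay run in identical conditions.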

SK-MEL-28 = experiment: Growth inhibition in apoptosis-resistant human SK-MEL-28 after 3 days by MTT assay; type: functional; conditions: SK-MEL-28, 72 h; how it was run: as §1
Hs 683 = experiment: Growth inhibition in apoptosis-sensitive human Hs683 after 3 days by MTT assay; type: functional; conditions: Hs 683, 72 h; how it was run: as §1
U-373MG ATCC [3] = experiment: Inhibition of trypsin-like activity of 20S proteasome in human U373 cells at 90 uM after 2 days by bioluminescence assay; type: cell-based
How it was run: (§2)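 U373 GBM cells seeded at 5000 cells/mL and grown 48 h, then treated for two days. Cells washed in PBS and permeabilised with 0.025% digitonin. Proteasome-Glo reagent added with Suc-LLVY-Glo (chymotrypsin-like), Z-LRR-Glo (trypsin-like) or Z-nLPnLD-Glo (caspase-like) substrate. Luminescence read after 10 min in the dark and normalised to a parallel MTT viability assay; triplicates. MG-132 at 0.5 μM used as reference.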

U-373MG ATCC [4] = experiment: Activation of caspase-like activity of 20S proteasome in human U373 cells at 90 uM after 2 days by bioluminescence assay; type: cell-based
How it was run: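 Caspase-like site, substrate Z-nLPnLD-Glo. U373 cells were plated at 5000 cells/mL for 48 h, then treated two days. Cells were PBS-washed and permeabilised with 0.025% digitonin before Proteasome-Glo reagent was added. Luminescence was read after 10 min in the dark. Triplicates, normalised to a parallel MTT viability assay under identical conditions.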

[5] = Growth inhibition in apoptosis-resistant human U373 after 3 days by MTT assay; type: functional, U-373MG ATCC; conditions: U373 MG, 72 h; how it was run: as §1
A549 [6] = experiment: Cell cycle arrest in human A549 cells assessed as accumulation of cells in G1 phase at 100 uM after 48 to 72 hrs by TUNEL-based flow cytometric analysis; type: functional
How it was run: (§3)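 A549 NSCLC and U373 GBM cells were treated 48 or 72 h and analysed with the APO AF kit. TUNEL labelling ran 1 h at 37 °C, followed by propidium iodide (5 μg/mL) with RNase. Apoptotic fraction and % cells in G1 were measured by flow cytometry. Kit negative/positive controls and 1 μM narciclasine-treated PC-3 cells served as controls.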

[7] = target: T1, Peroxisome proliferator-activated receptor gamma (Homo sapiens) (UniProt P37231); experiment: Activation of PPARgamma activity in human U373 cells at 90 uM after 6 hrs by spectrophotometric analysis relative to control; conditions: U-373MG ATCC
T1 sequence (whole entry): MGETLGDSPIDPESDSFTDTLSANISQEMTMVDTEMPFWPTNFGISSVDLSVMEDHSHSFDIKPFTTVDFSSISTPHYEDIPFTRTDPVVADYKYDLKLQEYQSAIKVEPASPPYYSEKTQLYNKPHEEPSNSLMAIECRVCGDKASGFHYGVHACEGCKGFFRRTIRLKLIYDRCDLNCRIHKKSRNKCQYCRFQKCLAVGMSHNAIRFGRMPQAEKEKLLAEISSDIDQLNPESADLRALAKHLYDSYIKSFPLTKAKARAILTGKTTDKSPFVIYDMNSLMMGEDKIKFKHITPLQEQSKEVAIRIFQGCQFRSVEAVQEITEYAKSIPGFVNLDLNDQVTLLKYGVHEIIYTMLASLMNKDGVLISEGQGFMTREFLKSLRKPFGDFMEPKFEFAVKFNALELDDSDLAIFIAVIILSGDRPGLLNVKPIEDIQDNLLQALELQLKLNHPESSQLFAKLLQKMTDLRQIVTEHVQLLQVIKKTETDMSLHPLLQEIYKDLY

A549 [8] = experiment: Growth inhibition in apoptosis-resistant human A549 after 3 days by MTT assay; type: functional; conditions: A549, 72 h; how it was run: as §1
[9] = Cell cycle arrest in human U373 cells assessed as accumulation of cells in G1 phase at 80 uM after 48 to 72 hrs by TUNEL-based flow cytometric analysis; type: functional; conditions: U-373MG ATCC; how it was run: as §3
U-373MG ATCC [10] = experiment: Inhibition of trypsin-like activity of 20S proteasome in human U373 cells at 7 uM after 2 days by bioluminescence assay; type: cell-based; how it was run: as §2
U-373MG ATCC [11] = experiment: Inhibition of trypsin-like activity of 20S proteasome in human U373 cells at 60 uM after 2 days by bioluminescence assay; type: cell-based; how it was run: as §2
U-373MG ATCC [12] = experiment: Inhibition of chymotrypsin-like activity of 20S proteasome in human U373 cells at 0.5 uM after 2 days by bioluminescence assay; type: cell-based; how it was run: as §2
U-373MG ATCC [13] = experiment: Inhibition of caspase-like activity of 20S proteasome in human U373 cells at 0.5 uM after 2 days by bioluminescence assay; type: cell-based; how it was run: as §2
U-373MG ATCC [14] = experiment: Inhibition of trypsin-like activity of 20S proteasome in human U373 cells at 0.5 uM after 2 days by bioluminescence assay; type: cell-based; how it was run: as §2
U-373MG ATCC [15] = experiment: Inhibition of chymotrypsin-like activity of 20S proteasome in human U373 at 7 uM after 2 days by bioluminescence assay; type: cell-based; how it was run: as §2
U-373MG ATCC [16] = experiment: Inhibition of caspase-like activity of 20S proteasome in human U373 cells at 7 uM after 2 days by bioluminescence assay; type: cell-based; how it was run: as §2
U-373MG ATCC [17] = experiment: Inhibition of caspase-like activity of 20S proteasome in human U373 cells at 60 uM after 2 days by bioluminescence assay; type: cell-based; how it was run: as §2
U-373MG ATCC [18] = experiment: Inhibition of chymotrypsin-like activity of 20S proteasome in human U373 cells at 60 uM after 2 days by bioluminescence assay; type: cell-based; how it was run: as §2
[19] = target: T1, Peroxisome proliferator-activated receptor gamma (Homo sapiens); experiment: Activation of PPARgamma activity in human U373 cells at 60 uM after 6 hrs by spectrophotometric analysis relative to control; type: cell-based; conditions: U-373MG ATCC
How it was run: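 U373 glioblastoma cells were exposed for 6 h. Nuclear extracts were prepared by hypotonic buffer, NP-40 lysis and a protease-inhibitor extraction buffer. Extracts were bound overnight at 4 °C in a PPAR-γ transcription-factor plate, then probed with primary antibody and HRP anti-rabbit secondary, 1 h each at room temperature. Developer ran 45 min, read at 450 nm. Triplicates, mean ± SD versus control.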

Row | remaining at 168 h [1] [%] | GI50 (B16-F10) [µM] | GI50 (MCF7) [µM] | GI50 (PC-3) [µM] | GI50 (SK-MEL-28) [µM] | GI50 (A549 [8]) [µM] | SMILES | GI50 (T98G) [µM] | GI50 (Hs 683) [µM] | GI50 [5] [µM] | inhibition (U-373MG ATCC [10]) | inhibition (U-373MG ATCC [11]) | inhibition (U-373MG ATCC [12]) | inhibition (U-373MG ATCC [13]) | inhibition (U-373MG ATCC [14]) | inhibition (U-373MG ATCC [15]) | inhibition (U-373MG ATCC [16]) | inhibition (U-373MG ATCC [17]) | inhibition (U-373MG ATCC [18]) | other results
1 | 98 | 37 | 76 | 80 | 92 | > 100 | CC1(C)[C@@H](O)CC[C@]2(C)[C@H]3C(=O)C=C4[C@@H]5C[C@@](C)(C(=O)O)CC[C@]5(C)CC[C@@]4(C)[C@]3(C)CC[C@@H]12 [ENOXOLONE] | 85 | 84 | 83 |  |  |  |  |  |  |  |  |  | Activity (U-373MG ATCC [2]): Active; inhibition (U-373MG ATCC [3]): Active; Activity (U-373MG ATCC [4]): Active; Activity (A549 [6]): inactive; Activity [7]: Active; Activity [9]: inactive
2 |  |  |  |  |  |  | CC(C)C[C@@H](C=O)NC(=O)[C@H](CC(C)C)NC(=O)[C@H](CC(C)C)NC(=O)OCc1ccccc1 (Cbz-Leu-Leu-Leu-aldehyde) |  |  |  | Active | Active | Active | Active | Active | Active | Active | Active | Active | 
3 | 90 | 30 | 59 | 31 | > 100 | 31 | CC1(C)[C@@H](O)CC[C@]2(C)[C@H]3C(=O)C=C4[C@@H]5C[C@@](C)(C(=O)NCCN)CC[C@]5(C)CC[C@@]4(C)[C@]3(C)CC[C@@H]12 | > 100 | 58 | 32 | Active | Active | Active | Active | Active | Active | Active | Active | Active | Activity [19]: Active
